From PubChem BioAssay
MT stabilizer = microtubule stabilization, imaging screen; HeLa tubulin immunostaining HCS, 24 h; share of cells brighter than vehicle mean+2SD; % tubulin-high responders, % at 10 µM; hit rate 0.83% among 200,000;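 active = plate Z-score above 3 for both tubulin-high and condensed-nucleus cell shares, with cell loss under 80%, at 10 µM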;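 note: anti alpha tubulin signal scored within the nucleus-defined area of each cell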
APP 5UTR inh = APP translation inhibition | SH-SY5Y APP 5'UTR-luciferase reporter, luminescence | inhibition, % at 2 µM | hit rate 0.82% among 190,000;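 active = inhibition above a set limit, derived from the sample mean plus 3 SD, cut at about 45% in these data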
Lmaj promast = reduces viability of Leishmania major promastigotes | resazurin fluorescence viability | hit rate 9% among 200,000 | inhibition, % at 10 µM; in the data active = inhibition above about 50%;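 note: promastigotes grown with compound for 44 hours at 28 °C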
b-catenin transl = alters nuclear translocation of beta-catenin in HeLa cells; immunofluorescence imaging; nuclear translocation activity, % at 5 µM; hit rate 0.3% among 190,000;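 active = nuclear translocation activity above 50% at 5 µM, with a well cell count of 50 or more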;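 note: per-cell ratio of nuclear to cytoplasmic median beta-catenin stain intensity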
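Test system: human HeLa cell line; Doses: 5 µM primary, 0.02–20 µM confirmation; Incubation: 24 h compound exposure, 37°C; Detection: beta-catenin immunofluorescence imaging with DAPI; Read-out: beta-catenin nuclear/cytoplasmic ratio, % activation.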
BaF3 tox = parental Ba/F3 viability inhibition as JAK2V617F counter-screen | CellTiter-Glo ATP luminescence | inhibition, % at 5.6 µM | hit rate 1.1% among 220,000 | AID 1486;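 active = inhibition above a per-campaign cutoff, the mean inhibition of all tested compounds plus 3 SD, cut at about 27% in these data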
Ba/F3 V617F tox = loss of viability in JAK2V617F-driven Ba/F3 cells | hit rate 1.1% among 220,000 | Ba/F3 EpoR-JAK2V617F viability, ATP luminescence | inhibition, % at 5.6 µM | AID 1446;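 active = inhibition above the campaign mean plus 3 SD over all tested compounds, cut at about 24% in these data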;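 note: cytokine-independent growth of Ba/F3 cells driven by EpoR plus mutant JAK2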
Hits are given with their value; - = inactive; . = no result shown. Most compounds without a hit are left out; they make up all but 9.6% or so of the library.

SMILES	MT stabilizer	APP 5UTR inh	Lmaj promast	b-catenin transl	BaF3 tox	Ba/F3 V617F tox
Cc1cc2c(cc1C)NC(c1c(C)n(C)n(-c3ccccc3)c1=O)C1=C(CC(C)(C)CC1=O)N2 (stereo not drawn)	-	-	100	.	-	-
CN(C)S(=O)(=O)c1ccc(C(=O)Nc2nnc(-c3ccco3)o2)cc1	-	-	-	-	-	-
O=C(CSc1cccc(C(F)(F)F)c1)Nc1cc(S(=O)(=O)N2CCCC2)ccc1Cl	-	-	55.0	-	-	-
CCCCNC(=S)N(C)/N=C/c1sc(N2CCCCC2)nc1-c1cccs1	-	-	96	.	-	-
O=C(O)CCC(=O)N(Cc1cccnc1)Cc1cccc(F)c1	-	-	-	-	-	-
O=C1C=C(Nc2ccc(Cl)cc2)CC(c2ccc(Cl)cc2)C1 (stereo not drawn)	-	-	56.0	-	-	-
Cc1ccc2sc(N(CCCN(C)C)C(=O)c3ccc(Br)s3)nc2c1C	-	-	94.9	-	-	-
COc1ccc(OC)c(-c2nc(CN3CCCCC3c3cccnc3)c(C)o2)c1 (stereo not drawn)	-	-	-	-	-	-
Cn1c(=O)c2c(nc(CN3CCC(C(N)=O)CC3)n2CCc2ccccc2)n(C)c1=O	-	-	-	114	-	-
O=C(Nc1ccc2c(c1)OCO2)C1CCN(C(=O)CSc2ncnc3ccccc23)CC1	-	-	78.6	-	-	-
O=C(NCCOC(=O)c1ccc(Cl)c(S(=O)(=O)N2CCCCC2)c1)c1ccncc1	-	-	51	-	-	-
OCCNc1cc(Cl)ncn1	.	.	.	-	-	-
CCN(CC)CCNCc1cc(Cl)ccc1OCc1ccccc1F	-	-	99	-	-	-
O=c1c2c3c(sc2nc(NCCO)n1CCc1ccccc1)CCCCC3	19	-	-	-	-	-
Cc1ccc(C(C)C)c(OCC(=O)Nc2ccccc2N2CCN(C)CC2)c1	-	-	59.5	-	-	-
CCOC(=O)C1(CCCc2ccccc2)CCN(C(=O)[C@@H]2C[C@@H](C)NC(=S)N2)CC1	-	-	-	-	-	-
CCOC(=O)c1c(NC(C)=O)sc2c(OCC(O)CNC(C)(C)C)c(Br)ccc12 (stereo not drawn)	-	-	101	-	-	-
Nc1cc(=O)[nH]c(SCC(=O)Nc2cccc(Cl)c2Cl)n1	-	-	-	-	-	-
COC(=O)c1ccc(CSc2nc3ccccc3c(=O)n2-c2ccccc2)o1	-	-	-	-	-	-
O=C1CCCc2cc3c(cc21)CC1(C3)Cc2cc3c(cc2C1)C(=O)CCC3	.	.	.	72	-	-
C=CCn1c(SCC(=O)NC2CCS(=O)(=O)C2)nnc1-c1ccncc1 (stereo not drawn)	-	-	-	-	-	-
Cc1nc2c(-c3ccccc3)c(C)nn2c(C)c1CCC(=O)O	-	-	-	-	-	-
CN(C(=S)Nc1ccc(F)cc1)C1(c2ccccc2Cl)CCCCC1=O (stereo not drawn)	-	-	-	-	-	-
Cc1cccc(-c2nc3c(c(=O)c4ccccc4n3C)c(=O)n2-c2ccccc2)c1	.	.	.	-	-	-
COc1cccc(-c2nnc(NC(=O)C3CCCCC3)o2)c1	-	-	66	.	-	-
SMILES	MT stabilizer	APP 5UTR inh	Lmaj promast	b-catenin transl	BaF3 tox	Ba/F3 V617F tox
O=C(COC(=O)c1cc2ccccc2cc1O)Nc1cccnc1Cl	-	-	63	-	-	-
COc1ccc(NS(=O)(=O)c2ccc(N3CCCC3)c(NC(=S)Nc3cccc(S(=O)(=O)N(C)C)c3)c2)cc1	-	-	-	-	-	-
CCOC(=O)/C(C#N)=N/Nc1c(C)n(C)n(-c2ccccc2)c1=O	-	-	-	-	-	-
COCCNC(=O)/C(C#N)=C/c1ccc(C)o1	-	-	-	-	-	-
COc1cc(CNCCN2CCOCC2)ccc1OCc1c(Cl)cccc1Cl	-	-	86	-	-	-
CCn1cc(/C=N/NC(=O)COc2cccc3cccnc23)c2ccccc21	-	-	60	-	-	-
Cc1cc(N2CCN(C)CC2)nc2ccc(NC(=S)NCCCN3CCN(C)CC3)cc12	-	-	-	-	-	-
CC(C)C(NC(=O)c1ccc(C(C)(C)C)cc1)C(=O)OCC(=O)NC(=O)Cc1ccccc1 (stereo not drawn)	-	-	50	-	-	-
O=C(NCC(c1cccnc1)N1CCN(c2ccccc2F)CC1)C1CCCCC1 (stereo not drawn)	-	-	71	.	-	-
Cc1ccc(-n2nc3cc(C)c(NC(=S)NC(=O)/C=C/c4ccco4)cc3n2)cc1	-	-	-	-	63	68
COc1cccc(-n2c(CN3CCN(c4cccc(C)c4)C(C)C3)nc3ccc([N+](=O)[O-])cc3c2=O)c1 (stereo not drawn)	-	-	66	-	-	-
N#Cc1ccccc1OCCOCCNC1CCCC1	-	-	82	-	-	-
